Our source for the IC50 and inhibition values is ChEMBL document CHEMBL1250463, “N(epsilon)-Modified lysine containing inhibitors for SIRT1 and SIRT2” (Bioorg Med Chem, 2010).

Each structure is given as a SMILES string.

Experiment [1] deals with T1, NAD-dependent protein deacetylase sirtuin-1 (Homo sapiens, UniProt Q96EB6).
T1 sequence (Q96EB6 whole entry): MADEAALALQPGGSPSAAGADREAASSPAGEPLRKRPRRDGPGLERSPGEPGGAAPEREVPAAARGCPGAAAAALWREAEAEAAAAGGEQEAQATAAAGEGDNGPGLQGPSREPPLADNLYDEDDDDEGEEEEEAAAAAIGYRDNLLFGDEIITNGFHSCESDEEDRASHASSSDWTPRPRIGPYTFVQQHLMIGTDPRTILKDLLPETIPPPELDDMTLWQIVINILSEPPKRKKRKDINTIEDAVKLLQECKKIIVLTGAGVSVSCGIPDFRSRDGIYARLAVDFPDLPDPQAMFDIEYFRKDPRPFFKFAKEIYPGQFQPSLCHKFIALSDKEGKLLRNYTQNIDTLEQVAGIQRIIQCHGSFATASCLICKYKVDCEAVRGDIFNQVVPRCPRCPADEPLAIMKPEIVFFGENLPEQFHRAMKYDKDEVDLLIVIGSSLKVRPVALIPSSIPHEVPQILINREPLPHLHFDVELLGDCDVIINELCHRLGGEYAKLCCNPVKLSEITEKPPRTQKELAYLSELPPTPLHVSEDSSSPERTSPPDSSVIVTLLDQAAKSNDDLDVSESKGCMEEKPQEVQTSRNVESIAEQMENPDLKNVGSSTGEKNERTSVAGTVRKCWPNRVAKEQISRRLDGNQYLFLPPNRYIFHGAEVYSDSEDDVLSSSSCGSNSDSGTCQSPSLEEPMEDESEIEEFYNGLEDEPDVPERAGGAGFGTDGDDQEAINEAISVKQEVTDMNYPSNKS
Kind of experiment: Inhibition of GST-SIRT1 after 1 hr by Fluor de Lys fluorescence assay. The essentials:
(§1)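 Recombinant GST-SIRT1 with Fluor de Lys acetylated SIRT1 peptide substrate at 70% of its Km, plus NAD+, in HDAC assay buffer with 1 mg/ml BSA. Buffer, substrate, NAD+ and compound in DMSO (2.5 in 50 total) were preincubated 5 min at rt. Enzyme addition started the reaction, run 1 h at 37 °C. Developer plus 2 mM nicotinamide was then added for 45 min at 37 °C before fluorescence read-out.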

Experiment [2] has as its target T2, NAD-dependent protein deacetylase sirtuin-2 (Homo sapiens, UniProt Q8IXJ6).
T2 sequence (Q8IXJ6 whole entry): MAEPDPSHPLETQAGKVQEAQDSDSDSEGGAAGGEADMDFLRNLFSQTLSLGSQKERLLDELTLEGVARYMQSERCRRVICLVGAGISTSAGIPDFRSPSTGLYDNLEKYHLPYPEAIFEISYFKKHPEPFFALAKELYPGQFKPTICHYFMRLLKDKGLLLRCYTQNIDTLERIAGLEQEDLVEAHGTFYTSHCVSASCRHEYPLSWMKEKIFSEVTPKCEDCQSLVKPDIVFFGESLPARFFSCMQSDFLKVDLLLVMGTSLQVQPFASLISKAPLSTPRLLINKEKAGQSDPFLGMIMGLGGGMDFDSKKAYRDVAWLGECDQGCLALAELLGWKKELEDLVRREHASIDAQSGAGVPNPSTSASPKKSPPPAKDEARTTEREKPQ
As to the kind of experiment: Inhibition of GST-SIRT2 after 1 hr by Fluor de Lys fluorescence assay. The essentials: (§2)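 Recombinant GST-SIRT2 with Fluor de Lys acetylated SIRT2 peptide substrate at 70% of its Km, plus NAD+, in HDAC assay buffer with 1 mg/ml BSA. Compound or DMSO was preincubated 5 min at rt with buffer, substrate and NAD+. Enzyme was added to start the reaction, run 1 h at 37 °C. Developer with 2 mM nicotinamide followed for 45 min at 37 °C, then fluorescence was read.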

In experiment [3] the target is T3, NAD-dependent protein deacetylase sirtuin-1 (Homo sapiens) (UniProt Q96EB6).
T3 sequence (whole entry): T1 sequence (Q96EB6 whole entry)
Kind of experiment: Inhibition of GST-SIRT1 at 200 uM after 1 hr by Fluor de Lys fluorescence assay. The essentials: as §1

For experiment [4], the target named is T4, NAD-dependent protein deacetylase sirtuin-2 (Homo sapiens) (UniProt Q8IXJ6).
T4 sequence (whole entry): T2 sequence (Q8IXJ6 whole entry)
Kind of experiment: Inhibition of GST-SIRT2 at 200 uM after 1 hr by Fluor de Lys fluorescence assay. The method, boiled down: as §2

Take `CNC(=O)[C@H](C)NC(=O)[C@H](CCCCNC(C)=O)NC(=O)[C@H](C)NC(C)=O`: the IC50 (in general, the concentration that inhibits the measured activity by half) in experiment [1] was found to be 88 µM; in experiment [2], 60 µM. The inhibition (commonly the share of the control response that was lost under treatment) was 66% in experiment [3] and 68% in experiment [4].
`CC(C)(C)OC(=O)NCCCC[C@H](NC(=O)OCc1ccccc1)C(=O)Nc1ccccc1`: the values for the inhibition in experiment [3] and in experiment [4] were 6% and 13%, respectively.
For `COC(=O)[C@H](C)NC(=O)[C@H](CCCCNC(=O)CCl)NC(=O)[C@H](C)NC(C)=O`, in that order: 19% and 8%.
For `COC(=O)[C@H](C)NC(=O)[C@H](CCCCNC(=O)c1ccccc1)NC(=O)[C@H](C)NC(C)=O`, in that order: 12% and 14%.
For `COC(=O)[C@H](C)NC(=O)[C@H](CCCCNS(=O)(=O)C(F)(F)F)NC(=O)[C@H](C)NC(C)=O`, in that order: 15% and 4%.
For the molecule `C/C=C/C(=O)NCCCC[C@H](NC(=O)[C@H](C)NC(C)=O)C(=O)N[C@@H](C)C(=O)OC`, the inhibition in experiment [3] stood at 20%; in experiment [4], 9%.
Consider `COC(=O)[C@H](C)NC(=O)[C@H](CCCCNC(=O)N(C)C)NC(=O)[C@H](C)NC(C)=O`, for which the inhibition was found to be 24% in experiment [3] and 13% in experiment [4].
Take `COC(=O)[C@H](C)NC(=O)[C@H](CCCCNC(=O)C(C)(C)C)NC(=O)[C@H](C)NC(C)=O`: the IC50 came to 223 µM in experiment [1] and 338 µM in experiment [2]. The inhibition in experiment [3] stood at 53%; in experiment [4] it was 52%.
For `CNC(=O)[C@H](C)NC(=O)[C@H](CCCCNC(=O)c1ccc(N(C)C)cc1)NC(=O)[C@H](C)NC(C)=O`, the inhibition in experiment [3] was 39%; in experiment [4], 34%.
For `COC(=O)[C@H](C)NC(=O)[C@H](CCCCNC(C)=O)NC(=O)[C@H](C)NC(C)=O`, the IC50 came out at 268 µM in experiment [1] and 180 µM in experiment [2]. The inhibition in experiment [3] was determined as 39%; in experiment [4] it was 57%.
For `COC(=O)NCCCC[C@H](NC(=O)[C@H](C)NC(C)=O)C(=O)N[C@@H](C)C(=O)OC`, the inhibition was 8% in experiment [3] and 0% in experiment [4].
On to `CC(=O)NCCCC[C@H](NC(=O)[C@H](C)NC(C)=O)C(=O)N[C@@H](C)C(=O)O`, for which the figures for the IC50 in experiment [1] and in experiment [2] were 122 µM and 223 µM, respectively. For the same molecule, the figures for the inhibition in experiment [3] and in experiment [4] were 62% and 42%, respectively.
For `CNC(=O)[C@H](C)NC(=O)[C@H](CCCCNC(=O)C=C(C)C)NC(=O)[C@H](C)NC(C)=O` the same measures were 6.1 µM, 23 µM, 96% and 95%.
On to `CNC(=O)[C@H](C)NC(=O)[C@H](CCCCNC(=O)C(C)(C)C)NC(=O)[C@H](C)NC(C)=O`, for which the IC50 in experiment [1] was 40 µM; in experiment [2] it was 66 µM. Moreover, the inhibition in experiment [3] stood at 82%; in experiment [4], 77%.
For the molecule `CC(=O)N[C@@H](C)C(=O)N[C@@H](CCCCNC(=S)CC(C)C)C(=O)N[C@@H](C)C(=O)O`, the IC50 in experiment [1] turned out to be 0.7 µM; in experiment [2] it was 3.6 µM. Also, the inhibition in experiment [3] is 100%; in experiment [4], 99%.
As for `COC(=O)[C@H](C)NC(=O)[C@H](CCCCNC(=O)c1cccnc1)NC(=O)[C@H](C)NC(C)=O`, the inhibition in experiment [3] stood at 9%; in experiment [4], 2%.
For the molecule `COC(=O)[C@H](C)NC(=O)[C@H](CCCCNC(=O)c1ccccn1)NC(=O)[C@H](C)NC(C)=O`, the values for the inhibition in experiment [3] and in experiment [4] were 4% and 0%, respectively.
For the molecule `CC(=O)N[C@@H](C)C(=O)N[C@@H](CCCCNC(C)=S)C(=O)N[C@@H](C)C(=O)O`, the IC50 in experiment [1] was determined as 0.24 µM; in experiment [2] it was 9.8 µM. In addition, the figures for the inhibition in experiment [3] and in experiment [4] were 100% and 96%, respectively.
As for `C/C=C(\C)C(=O)NCCCC[C@H](NC(=O)[C@H](C)NC(C)=O)C(=O)N[C@@H](C)C(=O)OC`, the inhibition in experiment [3] and in experiment [4] was 39% throughout.
Consider `COC(=O)[C@H](C)NC(=O)[C@H](CCCCNS(=O)(=O)c1ccc(C)cc1)NC(=O)[C@H](C)NC(C)=O`, for which the inhibition in experiment [3] was 1%; in experiment [4], 0%.
For `COC(=O)[C@H](C)NC(=O)[C@H](CCCCNC(=O)OCc1ccccc1)NC(=O)[C@H](C)NC(C)=O`, in that order: 11% and 3%.
For `CC(=O)N[C@@H](C)C(=O)N[C@@H](CCCCNC(=O)/C=C(/C)C(F)(F)F)C(=O)N[C@@H](C)C(=O)O` the same measures were 33% and 20%.
For `CNC(=O)[C@H](C)NC(=O)[C@H](CCCCNC(=O)c1cccn1C)NC(=O)[C@H](C)NC(C)=O`, in that order: 23% and 41%.
For the molecule `COC(=O)[C@H](C)NC(=O)[C@H](CCCCNS(C)(=O)=O)NC(=O)[C@H](C)NC(C)=O`, the inhibition in experiment [3] was found to be 17%; in experiment [4] it was 8%.
For `CNC(=O)[C@H](C)NC(=O)[C@H](CCCCNC(=O)c1ccc[nH]1)NC(=O)[C@H](C)NC(C)=O`, in that order: 36% and 26%.
For the molecule `COC(=O)[C@H](C)NC(=O)[C@H](CCCCNC(=O)CBr)NC(=O)[C@H](C)NC(C)=O`, in experiment [1], half-maximal inhibition (IC50) was put at 1770 µM. Besides, the inhibition was determined as 48% in experiment [3] and 16% in experiment [4].
Take `COC(=O)[C@H](C)NC(=O)[C@H](CCCCNS(=O)(=O)c1ccc([N+](=O)[O-])cc1)NC(=O)[C@H](C)NC(C)=O`: the inhibition in experiment [3] was found to be 0%; in experiment [4], 5%.
In the case of `CC(=O)N[C@@H](C)C(=O)N[C@@H](CCCCNC(C)=[Se])C(=O)N[C@@H](C)C(=O)O`, the IC50 in experiment [1] turned out to be 0.37 µM; in experiment [2], 7.2 µM. For the same molecule, the inhibition was determined as 100% in experiment [3] and 97% in experiment [4].
For `CC(=O)N[C@@H](C)C(=O)N[C@@H](CCCCNC(=O)CC(C)C)C(=O)N[C@@H](C)C(=O)O`, in that order: 12 µM, 30 µM, 94% and 76%.
For `COC(=O)[C@H](C)NC(=O)[C@H](CCCCNC(=O)C=C(C)C)NC(=O)[C@H](C)NC(C)=O` the same measures were 46 µM, 69 µM, 78% and 74%.
For `CC(=[Se])NCCCC[C@H](NC(=O)OCc1ccccc1)C(=O)Nc1ccccc1`, in that order: 1.8 µM, 2.7 µM, 98% and 99%.
On to `COC(=O)[C@H](C)NC(=O)[C@H](CCCCNC(=O)Cc1cccnc1)NC(=O)[C@H](C)NC(C)=O`, for which the inhibition in experiment [3] came to 10%; in experiment [4] it was 0%.
The molecule `COC(=O)[C@H](C)NC(=O)[C@H](CCCCNC(=O)C1=CCCCC1)NC(=O)[C@H](C)NC(C)=O` came in with an IC50 in experiment [2] of 129 µM. Moreover, the values for the inhibition in experiment [3] and in experiment [4] were 33% and 54%, respectively.
Turning to `CC(=O)N[C@@H](C)C(=O)N[C@@H](CCCCNC(=O)C=C(C)C)C(=O)N[C@@H](C)C(=O)O`, the IC50 stood at 11 µM in experiment [1] and 77 µM in experiment [2]. The inhibition is 95% in experiment [3] and 52% in experiment [4].
As for `CP(C)(=S)NCCCC[C@H](NC(=O)OCc1ccccc1)C(=O)Nc1ccccc1`, the results for the inhibition in experiment [3] and in experiment [4] were 10% and 27%, respectively.
For `COC(=O)[C@H](C)NC(=O)[C@H](CCCCNC(=O)Cc1ccccn1)NC(=O)[C@H](C)NC(C)=O` the same measures were 26% and 21%.
